In ChEMBL document CHEMBL1158698, “Chinikomycins A and B: isolation, structure elucidation, and biological activity of novel antibiotics from a marine Streptomyces sp. isolate M045” (J Nat Prod, 2005):
Values after ≈ are worked out from the molar mass of the structure shown. Active and inactive are the calls of the source. The calls are words filed in the database; no cut-off is given here.

Columns and labels:
[1] = Antitumor activity against human MEXF 462NL cells; type: functional, cell-based
Rhizomucor miehei [2] = assay: Antimicrobial activity against Mucor miehei at 40 ug/plate; type: functional, organism-based
In short: (§1)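 Agar plate diffusion test. The stated amount of compound is applied per test plate seeded with the named bacterium, alga or fungus. The read-out is the diameter of the growth-inhibition zone, in mm.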

[3] = test system: Encephalomyocarditis virus; assay: Antiviral activity against EMC virus infected in human A549 cells assessed as protection against virus-induced cytopathic effect at 100 ug/ml; type: functional, organism-based
Desmodesmus subspicatus [4] = assay: Antimicrobial activity against Scenedesmus subspicatus at 40 ug/plate; type: functional, organism-based; in short: as §1
Chlorella vulgaris [5] = assay: Antimicrobial activity against Chlorella vulgaris at 40 ug/plate; type: functional, organism-based; in short: as §1
[6] = Antitumor activity against human LXFA 629L cells; type: functional, cell-based
[7] = Antitumor activity against human LXFL 529L cells; type: functional, cell-based
Chlorella sorokiniana [8] = assay: Antimicrobial activity against Chlorella sorokiniana at 40 ug/plate; type: functional, organism-based; in short: as §1
[9] = Antitumor activity against human MAXF 401NL cells; type: functional, cell-based
Escherichia coli [10] = assay: Antimicrobial activity against Escherichia coli at 40 ug/plate; type: functional, organism-based; in short: as §1
Staphylococcus aureus [11] = assay: Antimicrobial activity against Staphylococcus aureus at 40 ug/plate; type: functional, organism-based; in short: as §1
[12] = Antitumor activity against human UXF 1138L cells; type: functional, cell-based
[13] = test system: Streptomyces viridochromogenes; assay: Antimicrobial activity against Streptomyces viridochromogenes Tu 57 at 40 ug/plate; type: functional, organism-based; in short: as §1
[14] = Antitumor activity against human RXF 944L cells; type: functional, cell-based
Bacillus subtilis [15] = assay: Antimicrobial activity against Bacillus subtilis at 40 ug/plate; type: functional, organism-based; in short: as §1
Candida albicans [16] = assay: Antimicrobial activity against Candida albicans at 40 ug/plate; type: functional, organism-based; in short: as §1
Rhizomucor miehei [17] = assay: Antimicrobial activity against Mucor miehei at 10 ug/plate; type: functional; in short: as §1
Candida albicans [18] = assay: Antimicrobial activity against Candida albicans at 10 ug/plate; type: functional; in short: as §1
Desmodesmus subspicatus [19] = assay: Antimicrobial activity against Scenedesmus subspicatus at 10 ug/plate; type: functional; in short: as §1
[20] = test system: Streptomyces viridochromogenes; assay: Antimicrobial activity against Streptomyces viridochromogenes Tu 57 at 10 ug/plate; type: functional; in short: as §1
Staphylococcus aureus [21] = assay: Antimicrobial activity against Staphylococcus aureus at 10 ug/plate; type: functional; in short: as §1
Chlorella vulgaris [22] = assay: Antimicrobial activity against Chlorella vulgaris at 10 ug/plate; type: functional; in short: as §1
Escherichia coli [23] = assay: Antimicrobial activity against Escherichia coli at 10 ug/plate; type: functional; in short: as §1
Chlorella sorokiniana [24] = assay: Antimicrobial activity against Chlorella sorokiniana at 10 ug/plate; type: functional; in short: as §1
Bacillus subtilis [25] = assay: Antimicrobial activity against Bacillus subtilis at 10 ug/plate; type: functional; in short: as §1

| IC50 [1] [µg/mL] | IC50 [6] [µg/mL] | IC50 [7] [µg/mL] | IC50 [9] [µg/mL] | IC50 [12] [µg/mL] | IC50 [14] [µg/mL] | Compound | Activity (Rhizomucor miehei [2]) | Activity [3] | Activity (Desmodesmus subspicatus [4]) | Activity (Chlorella vulgaris [5]) | Activity (Chlorella sorokiniana [8]) | Activity (Escherichia coli [10]) | Activity (Staphylococcus aureus [11]) | Activity [13] | Activity (Bacillus subtilis [15]) | Activity (Candida albicans [16]) | other results |
| --- | --- | --- | --- | --- | --- | --- | --- | --- | --- | --- | --- | --- | --- | --- | --- | --- | --- |
| 4.15 (≈ 7.29 µM) | > 6 | > 6 | 2.41 (≈ 4.23 µM) | > 6 | 4.02 (≈ 7.06 µM) | CCCC[C@@H](C)/C=C(C)/C=C(\C)C(=O)Nc1cc(O)c(/C=C/C=C/C=C/C(=O)NC2=C(O)CCC2=O)c(Cl)c1O [CHINIKOMYCIN A] | inactive | inactive | inactive | inactive | inactive | inactive | inactive | inactive | inactive | inactive | – |
| > 6 | > 6 | > 6 | 3.04 (≈ 5.36 µM) | > 6 | > 6 | CCCC[C@@H](C)/C=C(C)/C=C(\C)C(=O)NC1=CC(=O)C(/C=C/C=C/C=C/C(=O)NC2=C(O)CCC2=O)=C(Cl)C1=O [CHINIKOMYCIN B] | inactive | inactive | inactive | inactive | inactive | inactive | inactive | inactive | inactive | inactive | – |
| – | – | – | – | – | – | CCCC[C@@H](C)/C=C(C)/C=C(\C)C(=O)NC1=C[C@@](O)(/C=C/C=C/C=C/C(=O)NC2=C(O)CCC2=O)[C@@H]2O[C@@H]2C1=O [MANUMYCIN A] | – | – | – | – | – | – | – | – | – | – | inhibition zone (IZ) (Rhizomucor miehei [17]): 16 mm; inhibition zone (IZ) (Candida albicans [18]): 16 mm; inhibition zone (IZ) (Desmodesmus subspicatus [19]): 16 mm; inhibition zone (IZ) [20]: 16 mm; inhibition zone (IZ) (Staphylococcus aureus [21]): 16 mm; inhibition zone (IZ) (Chlorella vulgaris [22]): 16 mm; inhibition zone (IZ) (Escherichia coli [23]): 16 mm; inhibition zone (IZ) (Chlorella sorokiniana [24]): 16 mm; inhibition zone (IZ) (Bacillus subtilis [25]): 16 mm |
